Test [1] has as its target T1, 17-beta-hydroxysteroid dehydrogenase type 1 (Homo sapiens) (UniProt P14061).
T1 sequence (whole entry): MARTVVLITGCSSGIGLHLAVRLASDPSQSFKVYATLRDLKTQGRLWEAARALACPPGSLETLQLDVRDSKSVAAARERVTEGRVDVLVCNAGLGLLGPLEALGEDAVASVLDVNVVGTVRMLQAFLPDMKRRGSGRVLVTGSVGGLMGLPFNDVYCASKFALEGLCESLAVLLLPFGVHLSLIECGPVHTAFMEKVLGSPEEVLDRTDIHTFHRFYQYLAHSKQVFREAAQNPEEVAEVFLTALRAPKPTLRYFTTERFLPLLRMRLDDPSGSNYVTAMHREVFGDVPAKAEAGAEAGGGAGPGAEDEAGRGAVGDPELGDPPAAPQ
In words: Inhibition of human cytosolic 17beta-HSD1 using [2,4,6,7-3H]E1 as substrate at 1 uM after 10 mins by radioflow detector. Summed up: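 Cytosolic fraction from human placenta incubated with NADH (500 µM), test compound and unlabeled plus [2,4,6,7-3H]-E1 (final 500 nM) for 10 min at 37 °C. Phosphate buffer 50 mM with 20% glycerol and 1 mM EDTA. Inhibitor stocks made in DMSO. Reaction stopped with HgCl2 and extracted with ether. Substrate and product separated by HPLC with radioflow detection. Values are the mean of three determinations.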

In test [2] the target is T2, 17-beta-hydroxysteroid dehydrogenase type 2 (Homo sapiens) (UniProt P37059).
T2 sequence (whole entry): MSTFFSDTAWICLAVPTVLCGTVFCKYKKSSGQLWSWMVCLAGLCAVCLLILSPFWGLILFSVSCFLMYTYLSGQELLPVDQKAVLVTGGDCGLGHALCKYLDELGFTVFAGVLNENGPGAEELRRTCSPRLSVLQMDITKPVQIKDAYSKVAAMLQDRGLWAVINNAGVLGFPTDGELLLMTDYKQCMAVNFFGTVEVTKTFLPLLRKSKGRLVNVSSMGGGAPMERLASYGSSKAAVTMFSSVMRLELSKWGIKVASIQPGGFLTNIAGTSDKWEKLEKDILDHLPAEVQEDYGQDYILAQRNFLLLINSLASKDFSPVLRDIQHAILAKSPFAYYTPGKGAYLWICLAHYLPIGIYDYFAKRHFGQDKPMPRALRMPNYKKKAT
In words: Inhibition of human microsomal 17beta-HSD2 using [2,4,6,7-3H]E2 as substrate at 1 uM after 20 mins by radioflow detector. A digest of the protocol:
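Microsomal fraction from human placenta incubated at 37 °C for 20 min with NAD+ (1500 µM), inhibitor and unlabeled plus [2,4,6,7-3H]-E2 (final 500 nM). Phosphate buffer 50 mM with 20% glycerol and 1 mM EDTA. Inhibitor stocks made in DMSO. Reaction stopped with HgCl2 and extracted with ether. E2 and E1 separated by HPLC with radioflow detection. Values are the mean of three determinations.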

The species entered for the next test is Homo sapiens. In words: Selectivity ratio of IC50 for human cytosolic 17beta-HSD1 to IC50 for human microsomal 17beta-HSD2. Summed up:
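Ratio calculated as IC50(17β-HSD1)/IC50(17β-HSD2). 17β-HSD1 was measured in placental cytosol with [3H]-E1 + E1 (500 nM) and NADH (0.5 mM). 17β-HSD2 was measured in placental microsomes with [3H]-E2 + E2 (500 nM) and NAD+ (1.5 mM). Each IC50 is the mean of three determinations.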

In test [3] the target is T3, 17-beta-hydroxysteroid dehydrogenase type 1 (Homo sapiens, UniProt P14061).
T3 sequence (P14061 whole entry): T1 sequence (whole entry)
Description: Inhibition of human cytosolic 17beta-HSD1 in cell-free system using [2,4,6,7-3H]E1 as substrate after 10 mins by radioflow detector.

In test [4] the target is T4, 17-beta-hydroxysteroid dehydrogenase type 2 (Homo sapiens, UniProt P37059).
T4 sequence (P37059 whole entry): T2 sequence (whole entry)
Description: Inhibition of human microsomal 17beta-HSD2 in cell-free system using [2,4,6,7-3H]E2 as substrate after 20 mins by radioflow detector.

Test [5] addresses Estrogen receptor beta (Homo sapiens) (UniProt Q92731). In words: Displacement of [3H]E2 from human recombinant ERbeta after 1 hr by liquid scintillation counting relative to estradiol. A digest of the protocol: (§1)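 Recombinant human ERα or ERβ (0.25 pmol) incubated with [3H]-E2 (10 nM) and test compound for 1 h at room temperature, DMSO 5% final. Non-specific binding defined with diethylstilbestrol. Receptor-ligand complexes captured on hydroxyapatite, washed, resuspended in ethanol, and counted by liquid scintillation. IC50 for [3H]-E2 displacement taken from sigmoidal curves. RBA = IC50(E2)/IC50(compound) × 100, with unlabeled E2 as reference.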
In general terms: In a radioligand displacement assay an active substance lowers the binding of a labelled ligand.

For test [6], the target named is T5, Estrogen receptor (Homo sapiens) (UniProt P03372).
T5 sequence (whole entry): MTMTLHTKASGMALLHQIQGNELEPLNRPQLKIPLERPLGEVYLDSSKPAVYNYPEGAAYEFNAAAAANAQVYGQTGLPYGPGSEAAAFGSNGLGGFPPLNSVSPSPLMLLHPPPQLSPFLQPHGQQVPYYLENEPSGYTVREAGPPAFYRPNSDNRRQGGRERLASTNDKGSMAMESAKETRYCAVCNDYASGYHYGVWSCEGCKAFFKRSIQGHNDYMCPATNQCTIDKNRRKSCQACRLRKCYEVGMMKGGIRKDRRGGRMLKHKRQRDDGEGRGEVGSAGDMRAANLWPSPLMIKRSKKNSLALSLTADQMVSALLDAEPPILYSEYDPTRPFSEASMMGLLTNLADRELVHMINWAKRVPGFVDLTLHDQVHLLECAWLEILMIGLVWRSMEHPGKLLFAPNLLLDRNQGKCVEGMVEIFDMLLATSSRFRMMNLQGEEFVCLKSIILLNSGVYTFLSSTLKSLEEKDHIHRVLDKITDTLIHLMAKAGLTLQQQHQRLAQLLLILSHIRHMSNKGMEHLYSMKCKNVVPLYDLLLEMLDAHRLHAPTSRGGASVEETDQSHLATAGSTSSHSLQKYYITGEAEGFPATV
Description: Displacement of [3H]E2 from human recombinant ERalpha after 1 hr by liquid scintillation counting relative to estradiol. A digest of the protocol: as §1

Molecules are shown by their SMILES.

Estrogen receptor beta (Homo sapiens), sequence (Q92731 whole entry): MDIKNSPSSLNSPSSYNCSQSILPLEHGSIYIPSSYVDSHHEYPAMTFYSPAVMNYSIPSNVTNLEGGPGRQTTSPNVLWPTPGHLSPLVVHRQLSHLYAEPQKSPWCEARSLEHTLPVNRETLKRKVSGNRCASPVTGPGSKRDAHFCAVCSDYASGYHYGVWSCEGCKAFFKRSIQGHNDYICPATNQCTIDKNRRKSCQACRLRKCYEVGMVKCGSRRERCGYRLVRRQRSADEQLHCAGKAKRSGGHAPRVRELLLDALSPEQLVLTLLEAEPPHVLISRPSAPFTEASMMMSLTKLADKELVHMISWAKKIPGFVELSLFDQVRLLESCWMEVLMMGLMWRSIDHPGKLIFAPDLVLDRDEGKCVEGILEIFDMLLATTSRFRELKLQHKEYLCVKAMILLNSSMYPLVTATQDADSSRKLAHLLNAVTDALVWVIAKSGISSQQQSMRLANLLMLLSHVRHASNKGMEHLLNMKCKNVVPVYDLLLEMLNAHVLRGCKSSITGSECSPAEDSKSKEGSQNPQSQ

As to `Cc1cc(O)ccc1-c1cccc(C(=O)c2cccc(O)c2)n1`, the figures for the inhibition in test [1] and in test [2] were under 10% and 18%, respectively.
`O=C(c1cccc(O)c1)c1cccc(-c2ccccc2O)n1`: the inhibition in test [1] and in test [2] was under 10% each time.
Turning to `Cc1cc(-c2cccc(C(=O)c3cccc(O)c3)n2)ccc1O`, the inhibition is under 10% in test [1] and 84% in test [2].
Turning to `Cc1cc(-c2cccc(C(=O)c3ccc(F)c(O)c3)n2)ccc1O`, the Ratio IC50 in the test listed under Homo sapiens was 30. Moreover, the results for the IC50 in test [3] and in test [4] were 22400 nM and 757 nM, respectively. For the same molecule, the inhibition in test [1] is under 10%; in test [2] it was 62%.
For the molecule `Cc1cc(-c2ccc(C(=O)c3cccc(O)c3)cc2)ccc1O`, the Ratio IC50 in the test listed under Homo sapiens was found to be 3. In addition, the RBA in test [5] and in test [6] was under 0.1% in each case. Also, the IC50 in test [3] is 413 nM; in test [4] it was 132 nM. Moreover, the inhibition is 58% in test [1] and 90% in test [2].
As to `O=C(c1ccc(F)c(O)c1)c1ccc(-c2ccc(O)c(Cl)c2)cn1`, the Ratio IC50 in the test filed under Homo sapiens was 7. For the same molecule, the results for the concentration for half-maximal inhibition (IC50) in test [3] and in test [4] were 1010 nM and 153 nM, respectively. Moreover, the figures for the inhibition in test [1] and in test [2] were 50% and 87%, respectively.
In the case of `O=C(c1cccc(O)c1)c1cccc(-c2ccc(O)cc2F)n1`, the inhibition in test [1] came to 64%; in test [2], 56%.
For the molecule `Cc1cc(-c2ccc(C(=O)c3ccc(F)c(O)c3)nc2)ccc1O`, in the test filed under Homo sapiens, the Ratio IC50 was 13. For the same molecule, the RBA in test [5] and in test [6] was under 0.1% in each case. Also, the results for the IC50 in test [3] and in test [4] were 1270 nM and 101 nM, respectively. Also, the values for the inhibition in test [1] and in test [2] were 47% and 84%, respectively.
On to `O=C(c1ccc(-c2ccc(O)c(F)c2)cc1)c1cccc(O)c1`, for which the Ratio IC50 in the test listed under Homo sapiens turned out to be 5. Moreover, the IC50 in test [3] is 2430 nM; in test [4], 525 nM. For the same molecule, the inhibition in test [1] was 26%; in test [2] it was 68%.
For the molecule `Cc1cc(-c2ccc(C(=O)c3ccc(F)c(F)c3)cc2)ccc1O`, the results for the inhibition in test [1] and in test [2] were 16% and 11%, respectively.
Consider `O=C(c1cccc(O)c1)c1cccc(-c2ccc(O)c(Cl)c2)n1`, for which the Ratio IC50 in the test filed under Homo sapiens is 81. Moreover, the IC50 was 60600 nM in test [3] and 752 nM in test [4]. The inhibition was under 10% in test [1] and 55% in test [2].
Turning to `Cc1cc(-c2ccc(C(=O)c3ccc(F)c(O)c3)cc2)ccc1O`, the Ratio IC50 in the test filed under Homo sapiens is 9. The RBA in test [5] and in test [6] was under 0.1% in each case. For the same molecule, the figures for the IC50 in test [3] and in test [4] were 289 nM and 34 nM, respectively. For the same molecule, the inhibition in test [1] came out at 79%; in test [2], 98%.
For the molecule `O=C(c1ccc(-c2ccc(O)cc2Cl)cc1)c1cccc(O)c1`, in the test filed under Homo sapiens, the Ratio IC50 came to 11. Further, the IC50 in test [3] came to 1760 nM; in test [4], 176 nM. Besides, the inhibition was 43% in test [1] and 80% in test [2].
In the same order, the values of `Cc1cc(-c2cccc(C(=O)c3cccc(O)c3)c2)ccc1O` are 1, 475 nM, 379 nM, 50% and 77%.
As to `O=C(c1cccc(O)c1)c1cccc(-c2ccc(O)cc2)n1`, the inhibition was under 10% in test [1] and 16% in test [2].
In the case of `O=C(c1ccc(-c2ccc(O)c(Cl)c2)cc1)c1ccc(F)c(O)c1`, the Ratio IC50 in the test filed under Homo sapiens was 2. Moreover, the RBA in test [5] and in test [6] was under 0.1% in each case. For the same molecule, the concentration for half-maximal inhibition (IC50) in test [3] turned out to be 53 nM; in test [4] it was 24 nM. Further, the inhibition came out at 95% in test [1] and 100% in test [2].
`O=C(c1ccc(-c2ccc(O)c(Cl)c2)cc1)c1cccc(O)c1`: the Ratio IC50 in the test filed under Homo sapiens was determined as 4. Further, the RBA in test [5] and in test [6] was under 0.1% in each case. In addition, the IC50 in test [3] is 571 nM; in test [4], 153 nM. Also, the inhibition is 66% in test [1] and 92% in test [2].
As for `Cc1cc(-c2ccc(C(=O)c3cccc(O)c3)cn2)ccc1O`, the Ratio IC50 in the test listed under Homo sapiens was found to be 3. For the same molecule, the IC50 in test [3] amounted to 567 nM; in test [4] it was 220 nM. The inhibition in test [1] turned out to be 58%; in test [2] it was 84%.
With `Cc1cc(-c2cccc(C(=O)c3cc(O)cc(F)c3)n2)ccc1O`, the inhibition in test [1] was under 10%; in test [2], 57%.
For `O=C(c1cccc(O)c1)c1cccc(-c2cccc(O)c2)n1`, the inhibition in test [1] and in test [2] was under 10% each time.
In the case of `O=C(c1cccc(O)c1)c1cccc(-c2ccc(O)c(F)c2)n1`, the values for the inhibition in test [1] and in test [2] were 47% and 40%, respectively.
Taken in the same sequence, the figures for `Cc1cc(-c2cccc(C(=O)c3ccc(C)c(O)c3)n2)ccc1O` were under 10% and 28%.
Take `Cc1cc(-c2ccc(C(=O)c3cc(O)cc(F)c3)cc2)ccc1O`: the Ratio IC50 in the test filed under Homo sapiens is 5. For the same molecule, the RBA in test [5] and in test [6] was under 0.1% throughout. Further, the 50% inhibitory concentration (IC50) worked out at 159 nM in test [3] and 31 nM in test [4]. The inhibition in test [1] is 84%; in test [2], 100%.
As to `Cc1cc(-c2ccc(C(=O)c3cccc(O)c3)nc2)ccc1O`, in the test filed under Homo sapiens, the Ratio IC50 was 21. Also, the RBA in test [5] and in test [6] was under 0.1% each time. The IC50 in test [3] was determined as 5480 nM; in test [4] it was 260 nM. Further, the inhibition in test [1] is 24%; in test [2], 73%.
For `Cc1cc(-c2ccc(C(=O)c3cccc(O)c3)s2)ccc1O`, in the test filed under Homo sapiens, the Ratio IC50 was 0.02.

Broadly, the inhibition is the drop in the measured response relative to a control, in per cent. Broadly, the IC50 is the concentration needed to halve the response being measured. High values mean a need for much substance, low ones inhibition by little substance.

The record behind these values is ChEMBL document CHEMBL1926507, “Discovery of a new class of bicyclic substituted hydroxyphenylmethanones as 17β-hydroxysteroid dehydrogenase type 2 (17β-HSD2) inhibitors for the treatment of osteoporosis” (Eur J Med Chem, 2012).
